These results are taken from PubChem BioAssay.

Molecules are shown by their SMILES. Calls of active or inactive are those of the source.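 Rule for the calls, unless noted: active = current rise at least 3 SD above the untreated control mean in each of two repeat wells; inactive = the rest.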

Potassium voltage-gated channel subfamily KQT member 1 (Homo sapiens), sequence (P51787 whole entry, looked up): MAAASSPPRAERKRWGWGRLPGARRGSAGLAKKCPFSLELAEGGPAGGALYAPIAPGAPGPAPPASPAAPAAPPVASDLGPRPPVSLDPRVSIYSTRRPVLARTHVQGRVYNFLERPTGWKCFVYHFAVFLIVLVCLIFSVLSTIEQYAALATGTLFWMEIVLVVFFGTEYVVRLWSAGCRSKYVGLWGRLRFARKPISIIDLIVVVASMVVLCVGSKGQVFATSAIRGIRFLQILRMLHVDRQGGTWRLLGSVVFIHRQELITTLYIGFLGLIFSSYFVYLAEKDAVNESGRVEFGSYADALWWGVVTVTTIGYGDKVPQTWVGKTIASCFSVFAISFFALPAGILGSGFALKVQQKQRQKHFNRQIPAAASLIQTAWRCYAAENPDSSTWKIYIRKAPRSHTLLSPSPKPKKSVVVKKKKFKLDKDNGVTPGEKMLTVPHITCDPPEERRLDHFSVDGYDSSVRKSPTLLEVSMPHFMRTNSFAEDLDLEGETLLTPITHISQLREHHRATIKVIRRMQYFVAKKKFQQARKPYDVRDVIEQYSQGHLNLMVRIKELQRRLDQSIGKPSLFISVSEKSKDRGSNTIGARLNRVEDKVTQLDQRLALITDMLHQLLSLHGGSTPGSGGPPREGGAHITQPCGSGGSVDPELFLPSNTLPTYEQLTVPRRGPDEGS

The target in the first test is Potassium voltage-gated channel subfamily KQT member 2 (Rattus norvegicus) (UniProt O88943). In words: KCNQ2 thallium flux enhancement – KCNQ2-CHO-K1 cells, selectivity assay for KCNQ1 potentiator project (AID 493009;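 active = mean duplicate potentiation above the buffer control mean plus 5 SD of buffer wells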;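 note: assay conditions were tuned for KCNQ1 rather than KCNQ2 modulators; signal is max minus min fluorescence divided by baseline after thallium stimulus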). The conditions noted are these: FluxOR thallium flux fluorescence, at 10 µM; active compounds read high, scaled: buffer 0, activator control 100.
Potassium voltage-gated channel subfamily KQT member 2 (Rattus norvegicus), sequence (O88943 whole entry, looked up): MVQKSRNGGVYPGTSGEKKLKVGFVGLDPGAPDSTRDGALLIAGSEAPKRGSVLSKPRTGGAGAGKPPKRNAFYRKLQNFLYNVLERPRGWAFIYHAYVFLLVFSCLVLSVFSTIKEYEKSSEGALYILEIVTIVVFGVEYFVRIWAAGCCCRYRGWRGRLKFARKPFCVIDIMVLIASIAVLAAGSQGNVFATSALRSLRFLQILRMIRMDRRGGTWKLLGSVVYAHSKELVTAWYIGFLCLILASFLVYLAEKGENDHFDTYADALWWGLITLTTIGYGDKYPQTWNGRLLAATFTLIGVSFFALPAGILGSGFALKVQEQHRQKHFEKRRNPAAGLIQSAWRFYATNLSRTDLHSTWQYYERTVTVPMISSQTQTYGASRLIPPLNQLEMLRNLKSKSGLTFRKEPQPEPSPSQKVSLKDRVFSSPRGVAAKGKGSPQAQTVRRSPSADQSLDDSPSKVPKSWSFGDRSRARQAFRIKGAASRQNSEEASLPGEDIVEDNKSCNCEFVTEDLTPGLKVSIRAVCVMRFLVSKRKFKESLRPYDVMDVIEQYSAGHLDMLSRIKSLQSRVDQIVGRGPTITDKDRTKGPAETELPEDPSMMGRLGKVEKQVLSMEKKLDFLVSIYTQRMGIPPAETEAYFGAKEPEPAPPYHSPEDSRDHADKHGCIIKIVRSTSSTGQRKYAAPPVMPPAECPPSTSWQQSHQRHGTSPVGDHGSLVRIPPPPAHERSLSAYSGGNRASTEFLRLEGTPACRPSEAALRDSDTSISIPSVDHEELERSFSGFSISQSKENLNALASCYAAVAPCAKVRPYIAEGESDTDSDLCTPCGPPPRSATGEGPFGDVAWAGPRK
In the case of `CCc1ccc(NC(=O)CSc2nc3ccsc3c(=O)n2CCC(=O)O)cc1`, the potentiation was 172% (active).

For `CC(CCc1ccccc1)NC(=O)COc1cc(F)ccc1[N+](=O)[O-]` (stereo unspecified), the result was inactive. On the same count and under the same terms, the value for `O=C(NC(=S)N1CCCCCC1)c1ccccc1` was “inactive”.

In the case of `CCCc1cc(=O)n2[nH]cc(-c3ccc(Cl)cc3)c2n1`, the potentiation is 164% (active). For the compound `COc1cc(/C=N/Nc2snc(SC)c2C#N)ccc1O`, the result was inactive. Same read-out and setting: next, `O=Cc1ccc2noc(-c3ccc(Cl)cc3)c2c1`: “inactive”. For `CC(=O)c1ccc(OCc2cc(C(=O)N3CC[C@@H]4CCCC[C@H]4C3)no2)cc1`, the potentiation was 160% (active). The same measure, in the same setting: the value for `COc1cccc(C(=O)NNC(=O)C(=O)Nc2ccc(C)c(Cl)c2)c1` was 311% (active). As for `CCS(=O)(=O)Nc1ccc(C(=O)CC2(O)C(=O)Nc3ccccc32)cc1` (stereo unspecified), the outcome was inactive. As for `C=CCNc1nnc(SCC(=O)N2CCC(C(N)=O)CC2)s1`, the result was inactive. Still for that read-out and setting: next, `CCOCC(=O)Nc1ccc2c(c1)N(S(=O)(=O)c1cccs1)CCC2`: “inactive”. Take `O=C(NC(=S)Nc1ccccc1)c1cc(-c2ccccc2)nc2ccccc12`: the potentiation was 194% (active). As to `CN(C)c1ccc(NC(=O)COC(=O)c2cc(Cl)ccc2[N+](=O)[O-])cc1`, the outcome was inactive. Turning to `CCN(c1ccccc1)S(=O)(=O)c1ccc(OC)c(OC)c1`, the potentiation was 162% (active). Turning to `CC(C)Cc1ccc(C(C)C(=O)Nc2ccc(O)cc2)cc1` (stereo unspecified), the outcome was inactive. Still for that read-out and setting: the value for `CCOC(=O)Cn1nc(-c2ccc(F)cc2)cc(Cc2ccccc2)c1=O` was “inactive”; that for `Cc1nc2sc(C(c3ccccc3)N3CCN(C(=O)c4ccco4)CC3)c(O)n2n1` (stereo unspecified) was “inactive”; that for `O=C(Nc1ccc(N2CCCCC2)cc1)c1cccnc1Cl` was “inactive”. In the case of `Cc1ccccc1OCC(=O)N=Nc1c(O)n(C)c2ccccc12`, the potentiation was 188% (active).

In the case of `COC(=O)c1c(N)sc2c1CCN(c1ncc(C(F)(F)F)cc1Cl)C2`, the potentiation is 142% (active). Turning to `CC(=O)Nc1ccc(NC(=O)c2cccc(C(=O)OC(C)C)n2)cc1`, the result was inactive.

The next test deals with Potassium voltage-gated channel subfamily KQT member 1 (Homo sapiens) (UniProt P51787). As to the kind of experiment: KCNQ1 activators by electrophysiology – IonWorks patch clamp, KCNQ1-CHO cells, orthogonal assay for KCNQ1 potentiator project, confirmation (AID 493184). The conditions noted are these: automated patch clamp current, at 10 µM; active compounds read high. Put shortly:
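Test system: KCNQ1-expressing CHO cells. Medium: pH 7.4 external bath. Probe or stimulus: voltage step from -90 mV holding to +40 mV, 2,000 ms. Compound: 10 µM final, single point. Detection: automated perforated-patch electrophysiology. Read-out: percent current increase versus pre-compound level. Repeats: two replicates.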
(In patch-clamp work, channel activity is measured electrically.)
`Cc1ccccc1NC(=O)C(=O)NNC(=O)COc1ccc2ccccc2c1`: the result was inactive. Consider `CCOC(=O)c1c(NC(=O)C(C)N2CCN(C(=O)c3ccco3)CC2)sc2c1CCCC2` (stereo unspecified), for which the result was inactive. Consider `CC(=O)N/C(=C/c1ccc2c(c1)OCO2)C(=O)O`, for which the outcome was inactive.

Take `CCOC(=O)C(=NCC1CCCO1)NNc1ccccc1Cl` (stereo unspecified): the outcome was inactive. For the compound `CC(C)(C)NC(=O)C(=O)NNC(=O)c1cccc(Br)c1`, the outcome was inactive.

Consider `Cc1ccc(-c2c(C(=O)O)c3ccccc3[nH]c2=O)cc1`, for which the result was inactive. For the compound `O=C(NCCN1CCOCC1)[C@H](Cc1ccccc1)N1C(=O)c2ccccc2C1=O`, the outcome was inactive. On the same count and under the same terms, next, `Cc1ccc2c(c1)c(C)c(C)n2CC(O)CN1CCCCC1C` (stereo unspecified): “inactive”; `O=c1[nH]c2ccc(Cl)cc2c(-c2ccccc2)c1N1CCN(CCO)CC1`: “inactive”; `CCOC(=O)c1ccccc1N1C(=O)CSC1=S`: “inactive”. The same measure, in the same setting: next, `CCSc1nc2c(sc3ccccc32)c(=O)n1C(C)C`: “inactive”; `O=C(CNC(=O)C(c1ccccc1)c1ccccc1)N/N=C/c1ccc(O)cc1O`: “inactive”; `Cc1cccc(OCC(=O)O/N=C(\N)c2ccc(Cl)cc2)c1`: “inactive”.

On to `CC1Oc2ccccc2OC1(O)c1ccccn1` (stereo unspecified), for which the result was inactive. The same measure, in the same setting: next, `Cc1ccc(C)c(NC(=S)N(Cc2ccco2)C(C)c2cccs2)c1` (stereo unspecified): “inactive”; `O=C(NC(=S)Nc1cccnc1)c1cc2ccccc2o1`: “inactive”. As to `CCOC(=O)c1sc2ncnc(NCc3ccco3)c2c1C`, the result was inactive.

In the case of `O=c1oc2cc(OCCO)ccc2c2c1CCCC2`, the result was inactive. On the same count and under the same terms, the value for `O=C(c1ccccc1)N1CCC(CC2CC(c3ccc(Cl)cc3)=NO2)(C(=O)NCC2CCCCC2)CC1` (stereo unspecified) was “inactive”; that for `CCc1ccc(NC(=O)CSc2nc3ccsc3c(=O)n2CCC(=O)O)cc1` was “inactive”; that for `CC(CCc1ccccc1)NC(=O)COc1cc(F)ccc1[N+](=O)[O-]` (stereo unspecified) was “inactive”.

As for `O=C(NC(=S)N1CCCCCC1)c1ccccc1`, the outcome was inactive. `CCCc1cc(=O)n2[nH]cc(-c3ccc(Cl)cc3)c2n1`: the outcome was inactive. In the case of `COc1cc(/C=N/Nc2snc(SC)c2C#N)ccc1O`, the result was inactive.

Regarding `O=Cc1ccc2noc(-c3ccc(Cl)cc3)c2c1`, the outcome was inactive. On the same count and under the same terms, next, `CC(=O)c1ccc(OCc2cc(C(=O)N3CC[C@@H]4CCCC[C@H]4C3)no2)cc1`: “inactive”. The same measure, in the same setting: next, `COc1cccc(C(=O)NNC(=O)C(=O)Nc2ccc(C)c(Cl)c2)c1`: “inactive”.

On to `CCS(=O)(=O)Nc1ccc(C(=O)CC2(O)C(=O)Nc3ccccc32)cc1` (stereo unspecified), for which the result was inactive. Consider `C=CCNc1nnc(SCC(=O)N2CCC(C(N)=O)CC2)s1`, for which the outcome was inactive. In the case of `CCOCC(=O)Nc1ccc2c(c1)N(S(=O)(=O)c1cccs1)CCC2`, the outcome was inactive. Same read-out and setting: the value for `O=C(NC(=S)Nc1ccccc1)c1cc(-c2ccccc2)nc2ccccc12` was “inactive”; that for `CN(C)c1ccc(NC(=O)COC(=O)c2cc(Cl)ccc2[N+](=O)[O-])cc1` was “inactive”.

With `CCN(c1ccccc1)S(=O)(=O)c1ccc(OC)c(OC)c1`, the outcome was inactive. Same read-out and setting: the value for `CC(C)Cc1ccc(C(C)C(=O)Nc2ccc(O)cc2)cc1` (stereo unspecified) was “inactive”; that for `CCOC(=O)Cn1nc(-c2ccc(F)cc2)cc(Cc2ccccc2)c1=O` was “inactive”; that for `Cc1nc2sc(C(c3ccccc3)N3CCN(C(=O)c4ccco4)CC3)c(O)n2n1` (stereo unspecified) was “inactive”. Still for that read-out and setting: the value for `O=C(Nc1ccc(N2CCCCC2)cc1)c1cccnc1Cl` was “inactive”.

`Cc1ccccc1OCC(=O)N=Nc1c(O)n(C)c2ccccc12`: the outcome was inactive. Same read-out and setting: the value for `COC(=O)c1c(N)sc2c1CCN(c1ncc(C(F)(F)F)cc1Cl)C2` was “inactive”; that for `CC(=O)Nc1ccc(NC(=O)c2cccc(C(=O)OC(C)C)n2)cc1` was “inactive”.
